Test results reported in ChEMBL document CHEMBL1138064, “Discovery of N-[(3R)-1-azabicyclo[2.2.2]oct-3-yl]furo[2,3-c]pyridine-5-carboxamide, an agonist of the alpha7 nicotinic acetylcholine receptor, for the potential treatment of cognitive deficits in schizophrenia: synthesis and structure--activity relationship” (J Med Chem, 2006).
pIC50: −log10 of the molar value. The source made the active and inactive calls. No cut-off for these calls is given here.

Legend:
[1] = target: Sodium-dependent serotonin transporter (Homo sapiens) (UniProt P31645); assay: Inhibition of human 5-HT transporter at 1 uM
[2] = target: Substance-K receptor (Homo sapiens) (UniProt P21452); assay: Inhibition of NK2 receptor at 1 uM
[3] = target: Phosphodiesterase 1 (Homo sapiens) (UniProt P54750+Q01064+Q14123); assay: Inhibition of PDE1 at 1 uM; format: protein assay
[4] = Volume of distribution in rat at 5 mg/kg; format: ADME, organism-based; set-up: dose 5 mg/kg; conditions: in vivo, read-out: Vdss
[5] = Oral bioavailability in rat at 5 mg/kg; format: ADME, organism-based; conditions: in vivo
[6] = target: Neuronal acetylcholine receptor; alpha4/beta2 (Rattus norvegicus) (UniProt P09483+P12390); assay: Inhibition of [3H]cytisine binding to alpha4beta2 nAChR in rat brain homogenate at 1 uM; format: tissue-based
In short: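 Radioligand displacement in rat brain homogenate with [³H]cytisine as the α4β2 ligand; test compound at 1 µM; value reported as % block of binding.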

Homo sapiens [7] = organism: Homo sapiens; assay: Inhibition of elastase at 1 uM
[8] = target: Vasoactive intestinal polypeptide receptor 2 (Homo sapiens) (UniProt P41587); assay: Inhibition of PACAP receptor at 1 uM
Homo sapiens [9] = organism: Homo sapiens; assay: Inhibition of PCP receptor at 1 uM
[10] = target: Sigma non-opioid intracellular receptor 1 (Homo sapiens) (UniProt Q99720); assay: Inhibition of sigma receptor at 1 uM
MAO-A = MAO-A (Homo sapiens, UniProt P21397); assay: Inhibition of MAO-A at 1 uM
[11] = target: Sodium-dependent dopamine transporter (Homo sapiens) (UniProt Q01959); assay: Inhibition of dopamine uptake at human DA transporter at 1 uM
[12] = target: Adrenergic receptor alpha-2 (Homo sapiens) (UniProt P08913+P18825+P18089); assay: Inhibition of adrenergic alpha2 receptor at 1 uM; format: protein assay
[13] = target: Beta-2 adrenergic receptor (Homo sapiens) (UniProt P07550); assay: Inhibition of adrenergic beta-2 receptor at 1 uM
Homo sapiens [14] = organism: Homo sapiens; assay: Inhibition of chloride channel at 1 uM
[15] = target: Phosphodiesterase 4 (Homo sapiens) (UniProt P27815+Q08499+Q07343+Q08493); assay: Inhibition of PDE4 at 1 uM; format: protein assay
[16] = target: D(1A) dopamine receptor (Homo sapiens) (UniProt P21728); assay: Inhibition of D1 receptor at 1 uM
[17] = target: Histamine H2 receptor (Homo sapiens) (UniProt P25021); assay: Inhibition of histamine H2 receptor at 1 uM
[18] = target: Cathepsin G (Homo sapiens) (UniProt P08311); assay: Inhibition of cathepsin G at 1 uM
Homo sapiens [19] = organism: Homo sapiens; assay: Inhibition of stimulated adenylate cyclase at 1 uM
[20] = target: Soluble guanylate cyclase (Homo sapiens) (UniProt Q02153+O75343+P33402+Q02108); assay: Inhibition of stimulated guanylate cyclase at 1 uM; format: protein-complex assay
[21] = target: cGMP-dependent 3',5'-cyclic phosphodiesterase (Homo sapiens) (UniProt O00408); assay: Inhibition of PDE2 at 1 uM
[22] = target: Translocator protein (Homo sapiens) (UniProt P30536); assay: Inhibition of peripheral BZD receptor at 1 uM
[23] = target: Platelet-derived growth factor receptor (Homo sapiens) (UniProt P09619+P16234); assay: Inhibition of PDGF receptor at 1 uM; format: protein-complex assay
Homo sapiens [24] = organism: Homo sapiens; assay: Inhibition of GABA receptor at 1 uM
[25] = target: Acetylcholine receptor; alpha1/beta1/delta/gamma (Homo sapiens, UniProt P02708+P07510+P11230+Q07001); assay: Inhibition of alpha-1-beta-1-gamma-delta nAChR expressed in TE671cells by FLIPR assay; format: functional, cell-based, TE-671
In short: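 Functional FLIPR read-out in TE671 cells expressing native muscle-type α1β1γδ nAChR, cell-based; tested for agonist and antagonist activity; IC50 in µM.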

[26] = target: Muscarinic acetylcholine receptor M3 (Homo sapiens) (UniProt P20309); assay: Inhibition of M3 receptor at 1 uM
[27] = target: Neuronal acetylcholine receptor subunit alpha-7 (Rattus norvegicus) (UniProt Q05941); assay: Activity at alpha-7 nAChR in Sprague-Dawley rat hippocampal neurons assessed as induction of MLA-inhibited desensitizing inward current at 3 uM relative to (-)-nicotine; format: functional, tissue-based; set-up: scale not given: the % may be the effect or the level left; conditions: Hippocampus
In short: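 Rat hippocampal neurons were recorded by whole-cell patch clamp with rapid agonist application. Desensitizing inward currents were measured, and α7 mediation was tested with MLA (10 nM), n = 3.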

Rattus norvegicus [28] = assay: Reversal of amphetamine-induced gating deficit in Sprague-Dawley at 0.3 mg/kg, iv; format: functional, organism-based; set-up: dose 0.3 mg/kg
In short: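 Anesthetised rats; d-amphetamine 1 mg/kg iv given to disrupt auditory gating recorded in the hippocampal CA3 region (conditioning vs test responses, analogous to human P50). Agonist given iv afterwards; read-out is % gating versus amphetamine-alone. The 10 mg/kg dose was run as a separate experiment. Brain drug levels were measured after the iv doses.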

[29] = target: 5-hydroxytryptamine receptor 6 (Homo sapiens) (UniProt P50406); assay: Inhibition of 5HT6 receptor at 1 uM
[30] = target: 5-hydroxytryptamine receptor 1A (Homo sapiens) (UniProt P08908); assay: Inhibition of 5HT1A receptor at 1 uM
[31] = target: Adenosine receptor A3 (Homo sapiens) (UniProt P0DMS8); assay: Inhibition of adenosine A3 receptor at 1 uM
[32] = target: Angiotensin-converting enzyme (Homo sapiens) (UniProt P12821); assay: Inhibition of ACE at 1 uM
[33] = target: Neuromedin-K receptor (Homo sapiens) (UniProt P29371); assay: Inhibition of NK3 receptor at 1 uM
[34] = target: Muscarinic acetylcholine receptor M1 (Homo sapiens) (UniProt P11229); assay: Inhibition of M1 receptor at 1 uM
[35] = target: 5-hydroxytryptamine receptor 1B (Homo sapiens) (UniProt P28222); assay: Inhibition of 5HT1B receptor at 1 uM
[36] = target: Muscarinic acetylcholine receptor M2 (Homo sapiens) (UniProt P08172); assay: Inhibition of M2 receptor at 1 uM
[37] = target: C-X-C chemokine receptor type 2 (Homo sapiens) (UniProt P25025); assay: Inhibition of CXCR2 at 1 uM
[38] = target: Nitric oxide synthase, inducible (Homo sapiens) (UniProt P35228); assay: Inhibition of Nitric oxide synthase, inducible at 1 uM
Homo sapiens [39] = organism: Homo sapiens; assay: Inhibition of ML1 receptor at 1 uM
Homo sapiens [40] = organism: Homo sapiens; assay: Inhibition of potassium channel V type at 1 uM
Rattus norvegicus [41] = assay: Drug level in Sprague-Dawley rat brain at 10 mg/kg, iv; format: ADME, organism-based; set-up: dose 10 mg/kg, route intravenous; conditions: in vivo, read-out: Drug uptake
In short: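 Anesthetized rats received d-amphetamine (1 mg/kg, iv) and then the agonist iv in the auditory gating model. Brain concentrations were measured after the iv agonist dose.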

[42] = target: Cannabinoid receptor 2 (Homo sapiens) (UniProt P34972); assay: Inhibition of CB2 receptor at 1 uM
Sequence of Cannabinoid receptor 2 (Homo sapiens) (P34972 whole entry): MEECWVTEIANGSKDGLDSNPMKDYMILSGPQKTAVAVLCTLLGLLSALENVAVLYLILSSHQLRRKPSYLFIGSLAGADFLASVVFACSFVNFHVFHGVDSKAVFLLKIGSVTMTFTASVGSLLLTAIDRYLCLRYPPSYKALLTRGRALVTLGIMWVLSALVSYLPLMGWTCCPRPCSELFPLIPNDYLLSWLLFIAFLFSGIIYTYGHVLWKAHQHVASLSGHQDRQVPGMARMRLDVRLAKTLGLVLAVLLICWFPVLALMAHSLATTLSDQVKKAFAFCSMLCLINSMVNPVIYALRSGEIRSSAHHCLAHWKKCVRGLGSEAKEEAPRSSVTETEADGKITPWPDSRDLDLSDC

Sequence of Sigma non-opioid intracellular receptor 1 (Homo sapiens) (Q99720 whole entry): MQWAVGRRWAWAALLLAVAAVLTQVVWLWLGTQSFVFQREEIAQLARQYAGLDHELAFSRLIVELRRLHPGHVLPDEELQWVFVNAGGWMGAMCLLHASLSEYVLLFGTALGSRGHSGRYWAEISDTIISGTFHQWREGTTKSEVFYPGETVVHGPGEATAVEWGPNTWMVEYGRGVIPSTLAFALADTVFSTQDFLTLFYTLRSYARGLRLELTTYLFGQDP
Sequence of cGMP-dependent 3',5'-cyclic phosphodiesterase (Homo sapiens) (O00408 whole entry): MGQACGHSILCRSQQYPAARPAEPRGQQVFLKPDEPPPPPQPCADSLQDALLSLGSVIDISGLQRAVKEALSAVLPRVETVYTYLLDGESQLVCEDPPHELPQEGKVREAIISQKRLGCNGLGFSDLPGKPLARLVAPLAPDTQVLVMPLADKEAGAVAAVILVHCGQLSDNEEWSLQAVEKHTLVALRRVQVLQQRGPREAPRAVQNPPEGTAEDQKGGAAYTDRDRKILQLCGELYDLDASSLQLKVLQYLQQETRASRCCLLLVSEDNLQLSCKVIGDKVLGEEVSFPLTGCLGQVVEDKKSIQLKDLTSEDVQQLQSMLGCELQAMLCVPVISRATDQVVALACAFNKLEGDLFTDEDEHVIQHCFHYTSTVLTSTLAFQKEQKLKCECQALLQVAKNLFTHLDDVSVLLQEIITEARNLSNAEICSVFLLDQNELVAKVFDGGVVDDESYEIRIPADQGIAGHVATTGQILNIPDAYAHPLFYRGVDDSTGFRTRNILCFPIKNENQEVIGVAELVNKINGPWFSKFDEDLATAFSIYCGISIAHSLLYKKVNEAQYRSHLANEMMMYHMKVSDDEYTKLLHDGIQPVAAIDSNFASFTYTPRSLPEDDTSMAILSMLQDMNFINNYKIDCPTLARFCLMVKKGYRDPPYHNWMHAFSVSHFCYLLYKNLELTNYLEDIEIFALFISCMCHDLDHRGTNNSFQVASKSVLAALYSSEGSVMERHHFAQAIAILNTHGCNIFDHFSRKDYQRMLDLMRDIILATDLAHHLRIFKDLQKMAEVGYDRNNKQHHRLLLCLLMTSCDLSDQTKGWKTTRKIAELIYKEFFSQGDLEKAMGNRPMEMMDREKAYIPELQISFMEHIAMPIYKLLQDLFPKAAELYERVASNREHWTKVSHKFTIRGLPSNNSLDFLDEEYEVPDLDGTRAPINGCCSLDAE
Sequence of Substance-K receptor (Homo sapiens) (P21452 whole entry): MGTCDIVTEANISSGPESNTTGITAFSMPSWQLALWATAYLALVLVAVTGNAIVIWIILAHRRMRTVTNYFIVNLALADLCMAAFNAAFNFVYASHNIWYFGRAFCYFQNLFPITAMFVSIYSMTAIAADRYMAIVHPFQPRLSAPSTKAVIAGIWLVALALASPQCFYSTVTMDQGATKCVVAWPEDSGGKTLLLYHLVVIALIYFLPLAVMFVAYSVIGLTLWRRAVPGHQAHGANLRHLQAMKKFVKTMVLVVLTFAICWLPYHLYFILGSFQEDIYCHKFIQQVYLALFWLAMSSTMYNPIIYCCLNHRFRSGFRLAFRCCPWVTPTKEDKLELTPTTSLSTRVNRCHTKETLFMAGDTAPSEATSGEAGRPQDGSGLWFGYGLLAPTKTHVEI
Sequence of 5-hydroxytryptamine receptor 1B (Homo sapiens) (P28222 whole entry): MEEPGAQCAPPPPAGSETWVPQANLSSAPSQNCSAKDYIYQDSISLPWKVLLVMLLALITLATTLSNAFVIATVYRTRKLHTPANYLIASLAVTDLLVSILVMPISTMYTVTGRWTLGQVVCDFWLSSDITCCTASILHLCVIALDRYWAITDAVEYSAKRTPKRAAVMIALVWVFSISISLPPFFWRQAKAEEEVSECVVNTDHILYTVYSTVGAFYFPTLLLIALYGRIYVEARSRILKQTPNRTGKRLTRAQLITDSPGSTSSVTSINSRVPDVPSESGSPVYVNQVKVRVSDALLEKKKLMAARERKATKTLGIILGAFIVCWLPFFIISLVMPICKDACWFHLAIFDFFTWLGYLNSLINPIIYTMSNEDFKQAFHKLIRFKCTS
Sequence of Cathepsin G (Homo sapiens) (P08311 whole entry): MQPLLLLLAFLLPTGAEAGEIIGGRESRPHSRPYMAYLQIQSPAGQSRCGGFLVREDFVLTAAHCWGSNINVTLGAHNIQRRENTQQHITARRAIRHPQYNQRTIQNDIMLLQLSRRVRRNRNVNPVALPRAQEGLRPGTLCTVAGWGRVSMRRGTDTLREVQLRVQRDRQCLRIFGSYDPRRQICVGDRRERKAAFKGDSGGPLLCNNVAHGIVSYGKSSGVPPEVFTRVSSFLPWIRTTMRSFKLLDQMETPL
Sequence of C-X-C chemokine receptor type 2 (Homo sapiens) (P25025 whole entry): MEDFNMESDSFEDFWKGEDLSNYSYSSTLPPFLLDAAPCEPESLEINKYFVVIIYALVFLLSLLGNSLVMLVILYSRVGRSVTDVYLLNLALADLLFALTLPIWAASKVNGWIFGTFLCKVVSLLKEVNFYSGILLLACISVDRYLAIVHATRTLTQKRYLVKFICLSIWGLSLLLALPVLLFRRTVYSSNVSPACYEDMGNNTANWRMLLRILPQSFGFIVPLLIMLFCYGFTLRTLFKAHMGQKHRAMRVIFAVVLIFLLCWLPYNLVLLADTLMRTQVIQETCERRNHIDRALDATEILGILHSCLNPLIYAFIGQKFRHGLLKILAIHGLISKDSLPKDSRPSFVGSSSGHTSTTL
Sequence of Histamine H2 receptor (Homo sapiens) (P25021 whole entry): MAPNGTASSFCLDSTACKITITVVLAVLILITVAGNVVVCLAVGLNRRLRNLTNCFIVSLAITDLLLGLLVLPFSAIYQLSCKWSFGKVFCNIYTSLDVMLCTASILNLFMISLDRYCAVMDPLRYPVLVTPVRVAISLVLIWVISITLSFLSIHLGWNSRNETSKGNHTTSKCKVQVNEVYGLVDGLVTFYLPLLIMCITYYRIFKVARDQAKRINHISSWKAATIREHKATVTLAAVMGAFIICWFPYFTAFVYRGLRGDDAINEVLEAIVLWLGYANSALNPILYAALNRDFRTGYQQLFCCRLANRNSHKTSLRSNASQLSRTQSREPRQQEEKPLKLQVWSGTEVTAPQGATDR
Sequence of Nitric oxide synthase, inducible (Homo sapiens) (P35228 whole entry): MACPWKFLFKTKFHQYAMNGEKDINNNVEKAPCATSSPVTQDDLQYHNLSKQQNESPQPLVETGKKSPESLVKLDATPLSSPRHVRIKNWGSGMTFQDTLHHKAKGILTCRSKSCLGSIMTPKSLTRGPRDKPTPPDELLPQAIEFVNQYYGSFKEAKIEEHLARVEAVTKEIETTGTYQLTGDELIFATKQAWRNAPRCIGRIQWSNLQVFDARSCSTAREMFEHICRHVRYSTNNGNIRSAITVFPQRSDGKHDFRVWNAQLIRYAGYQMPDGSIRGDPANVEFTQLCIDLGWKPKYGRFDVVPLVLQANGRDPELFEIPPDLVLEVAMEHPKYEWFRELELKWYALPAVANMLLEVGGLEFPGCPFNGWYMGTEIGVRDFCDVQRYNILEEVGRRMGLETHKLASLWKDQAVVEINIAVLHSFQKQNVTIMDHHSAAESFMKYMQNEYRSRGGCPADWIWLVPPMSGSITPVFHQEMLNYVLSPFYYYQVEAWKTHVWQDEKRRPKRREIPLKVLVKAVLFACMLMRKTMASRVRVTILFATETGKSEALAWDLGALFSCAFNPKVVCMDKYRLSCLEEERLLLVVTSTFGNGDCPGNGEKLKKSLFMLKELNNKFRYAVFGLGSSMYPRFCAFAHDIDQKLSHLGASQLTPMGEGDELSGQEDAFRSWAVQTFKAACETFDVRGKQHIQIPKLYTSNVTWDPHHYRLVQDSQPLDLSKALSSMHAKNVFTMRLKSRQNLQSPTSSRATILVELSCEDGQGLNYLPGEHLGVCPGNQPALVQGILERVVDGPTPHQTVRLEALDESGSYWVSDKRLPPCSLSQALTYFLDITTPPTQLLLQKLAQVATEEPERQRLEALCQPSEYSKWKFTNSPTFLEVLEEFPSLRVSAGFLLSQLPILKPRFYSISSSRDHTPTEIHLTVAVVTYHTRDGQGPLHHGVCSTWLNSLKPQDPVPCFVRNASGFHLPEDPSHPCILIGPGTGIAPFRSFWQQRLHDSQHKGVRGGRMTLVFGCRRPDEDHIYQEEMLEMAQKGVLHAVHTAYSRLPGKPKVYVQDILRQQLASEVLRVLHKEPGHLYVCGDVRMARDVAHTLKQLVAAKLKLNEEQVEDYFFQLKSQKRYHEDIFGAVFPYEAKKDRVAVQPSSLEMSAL
Sequence of Neuromedin-K receptor (Homo sapiens) (P29371 whole entry): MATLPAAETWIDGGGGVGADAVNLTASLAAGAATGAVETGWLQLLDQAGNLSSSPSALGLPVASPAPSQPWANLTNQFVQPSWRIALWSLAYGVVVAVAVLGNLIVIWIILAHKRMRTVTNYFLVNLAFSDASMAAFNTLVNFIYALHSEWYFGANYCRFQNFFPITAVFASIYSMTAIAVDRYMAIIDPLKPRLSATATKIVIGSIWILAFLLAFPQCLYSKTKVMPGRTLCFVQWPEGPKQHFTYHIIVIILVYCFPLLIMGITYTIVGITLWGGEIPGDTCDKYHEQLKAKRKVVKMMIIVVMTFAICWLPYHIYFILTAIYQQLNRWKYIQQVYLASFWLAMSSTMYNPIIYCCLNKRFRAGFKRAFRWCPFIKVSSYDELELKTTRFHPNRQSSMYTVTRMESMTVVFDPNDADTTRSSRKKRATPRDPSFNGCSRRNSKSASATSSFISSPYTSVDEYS

In the case of `O=C(N[C@H]1CN2CCC1CC2)c1cc2ccoc2cn1` [PHA-543613], the inhibition [1] was less than 10%, the inhibition [2] was less than 10% and the inhibition [3] was less than 10%. For the same molecule, the Vd [4] was 1.8 L/kg, the bioavailability [5] was 65% and the inhibition [6] was 13%. It also gave an inhibition (Homo sapiens [7]) of 22%, an inhibition [8] of less than 10% and an inhibition (Homo sapiens [9]) of less than 10%. It also gave an inhibition [10] of less than 10%, an inhibition at 1 µM (MAO-A) of less than 10% and an inhibition [11] of less than 10%. For the same molecule, the inhibition [12] was 14%, the inhibition [13] was less than 10% and the inhibition (Homo sapiens [14]) was less than 10%. It also gave an inhibition [15] of less than 10%, an inhibition [16] of less than 10% and an inhibition [17] of less than 10%. It also gave an inhibition [18] of 15%, an inhibition (Homo sapiens [19]) of less than 10% and an inhibition [20] of less than 10%. It also gave an inhibition [21] of 25%, an inhibition [22] of less than 10% and an inhibition [23] of less than 10%. For the same molecule, the inhibition (Homo sapiens [24]) was less than 10%, the pIC50 [25] was less than 4.00 and the inhibition [26] was 33%. The Activity [27] was 103%, the Activity (Rattus norvegicus [28]) was “Active” and the inhibition [29] was less than 10%. For the same molecule, the inhibition [30] was less than 10%, the inhibition [31] was 12% and the inhibition [32] was less than 10%. It also gave an inhibition [33] of less than 10%, an inhibition [34] of 16% and an inhibition [35] of less than 10%. The inhibition [36] was 23%, the inhibition [37] was less than 10% and the inhibition [38] was less than 10%. The inhibition (Homo sapiens [39]) was 11%, the inhibition (Homo sapiens [40]) was less than 10% and the concentration (Rattus norvegicus [41]) was 14.9 µM. The inhibition [42] was less than 10%.
